{"data": "Measured values collected from several papers", "target": "Delta-type opioid receptor (Oprd1, Rattus norvegicus, UniProt P33533)", "notes": "cell membranes", "note": "Protocols differ between the studies behind these lines. pKi: −log10 of the molar value."}
{"SMILES": "Cc1cc(O)cc(C)c1C[C@H](C)C(=O)N[C@@H]1C/C=C\\CC[C@@H](C(N)=O)NC(=O)[C@H](Cc2ccccc2)NC(=O)[C@H](Cc2ccccc2)NC1=O", "observed": "ligand displacement", "technique": "radioligand", "measurement": "pKi", "value": 8.12}
{"SMILES": "Cc1cccc(C)c1C[C@H](NC(=O)[C@@H](CCCNC(=N)N)NC(=O)[C@@H](N)Cc1c(C)cc(O)cc1C)C(=O)N[C@@H](CCCCN)C(N)=O", "observed": "ligand displacement", "technique": "radioligand", "measurement": "pKi", "value": 6.98}
{"SMILES": "Cc1cc(O)cc(C)c1C[C@H](N)C(=O)N[C@@H]1CCN(S(C)(=O)=O)c2ccc(CN3CCc4ccccc4C3)cc21", "observed": "GTPγS binding", "mode": "antagonist", "measurement": "Kb", "value": "0.85 nM"}
{"SMILES": "Cc1cc(O)cc(C)c1C[C@H](N)C(=O)N[C@H](CCCNC(=N)N)C(=O)N[C@@H](Cc1c(C)cccc1C(C)C)C(=O)N[C@@H](CCCCN)C(N)=O", "observed": "ligand displacement", "technique": "radioligand", "measurement": "pKi", "value": 7.11}
{"SMILES": "N=C(N)NCCC[C@H]1NC(=O)[C@H](Cc2ccc(O)cc2)NC(=O)[C@H](CCCCN)NC(=O)[C@H](Cc2ccccc2)NC1=O", "observed": "ligand displacement", "technique": "radioligand", "measurement": "pKi", "value": 7.19}
{"SMILES": "Cc1cc(O)cc(C)c1C[C@H](N)C(=O)N1CCc2ccc(Cc3cccc(N)c3)cc2C1", "observed": "ligand displacement", "technique": "radioligand", "measurement": "pKi", "value": 8.26}
{"SMILES": "Cc1cc(O)cc(C)c1C[C@H](C)C(=O)N[C@@H]1CCCCC[C@@H](C(N)=O)NC(=O)[C@H](Cc2ccccc2)NC(=O)[C@H](Cc2ccccc2)NC1=O", "observed": "ligand displacement", "technique": "radioligand", "measurement": "pKi", "value": 7.73}
{"SMILES": "Cc1cc(O)cc(C)c1C[C@H](N)C(=O)N1CCc2ccc(Cc3cccc([N+](=O)[O-])c3)cc2C1", "observed": "ligand displacement", "technique": "radioligand", "measurement": "pKi", "value": 8.60}
{"SMILES": "Cc1cc(O)cc(C)c1C[C@H](N)C(=O)N[C@@H]1CCN(C(=O)c2ccccc2)c2ccc(Cc3ccc4ccccc4c3)cc21", "observed": "GTPγS binding", "mode": "antagonist", "measurement": "Kb", "value": "15 nM"}
{"SMILES": "Cc1cccc(Cc2ccc3c(c2)CN(C(=O)[C@@H](N)Cc2c(C)cc(O)cc2C)CC3)c1", "observed": "ligand displacement", "technique": "radioligand", "measurement": "pKi", "value": 8.52}
{"SMILES": "Cc1cc(C)c(C[C@H](NC(=O)[C@@H](CCCNC(=N)N)NC(=O)[C@@H](N)Cc2c(C)cc(O)cc2C)C(=O)N[C@@H](CCCCN)C(N)=O)c(C)c1", "observed": "ligand displacement", "technique": "radioligand", "measurement": "pKi", "value": 6.48}
{"SMILES": "NC(N)=Nc1ccc2[nH]c3c(c2c1)C[C@@]1(O)[C@H]2Cc4ccc(O)c5c4[C@@]1(CCN2CC1CC1)[C@H]3O5", "observed": "ligand displacement", "technique": "radioligand", "measurement": "pKi", "value": 8.54}
{"SMILES": "Cc1cc(O)cc(C)c1C[C@H](N)C(=O)N1CCc2ccc(Cc3ccccc3N)cc2C1", "observed": "ligand displacement", "technique": "radioligand", "measurement": "pKi", "value": 8.05}
